Published values from different studies.
Target: Tyrosine-protein kinase Lyn (LYN, Homo sapiens, UniProt P07948)

`C=CC(=O)N1CCC(C(=O)NCC(=O)N2CCN(c3nc(-c4cnc(N)nc4C(F)F)nc(N4CCOCC4)n3)CC2)CC1` has a remaining binding of 100% (binding; competition with immobilised ligand; 1 µM).
The remaining binding of `CN(C)C(=O)Cn1cc(-c2nc([C@@](C)(c3ccc(-c4cnc(N)nc4)cc3)C3CC3)no2)cn1` is reported as 87% (cell-free assay; competition with immobilised ligand; 1 µM).
For `CN(c1nccc(-c2cnn3ncccc23)n1)C1CC1`, the remaining binding was 86% (binding; 1 µM).
For `O=C(Nc1c[nH]nc1C(=O)NC1CCNCC1)c1cc(F)cc(F)c1`, the remaining binding was 100% (binding; competition with immobilised ligand; 1 µM).
For `O=C(NCc1ncc(C(F)(F)F)cc1Cl)c1ccc2c(c1)C1(CCS(=O)(=O)CC1)[C@H](C1CC1)N2S(=O)(=O)c1ccc(F)cc1`, the remaining binding was 100% (cell-free assay; competition with immobilised ligand; 1 µM).
`CNC(=O)[C@@H]1CC[C@@H](n2c(-c3ccc4cnccc4c3)nc3ccc(C(=O)NCc4cccc(C(N)=O)c4)cc32)C1` has a remaining binding of 95% (binding; competition with immobilised ligand; 1 µM).
For `CCCCN(CCCC)C(=O)CN1C[C@@H](c2cc(OC)c3c(c2)OCO3)[C@H](C(=O)O)[C@H]1CC(C)(C)CCC`, the remaining binding was 75.1% (cell-free assay; competition with immobilised ligand; 1 µM).
`O=C(NCCCN1CCOCC1)c1ccc(Nc2ncc(Cl)c(-c3ccc(Cl)s3)n2)cc1` gave a remaining binding of 87% (binding; competition with immobilised ligand; 1 µM).
For `N[C@@H]1CCN(c2nccc(-c3cnn4ncccc34)n2)C1`, the remaining binding was 100% (binding; 1 µM).
`CCS(=O)(=O)c1cc2cc(C[C@@](O)(CC(C)(C)c3ccc(F)cc3C(N)=O)C(F)(F)F)[nH]c2cn1` has a remaining binding of 100% (cell-free assay; competition with immobilised ligand; 1 µM).
`Cc1ccc(-n2nc(C(C)(C)C)cc2NC(=O)Nc2ccc(-n3c(N)c(C(N)=O)c4nc5ccc(NCCCN)cc5nc43)cc2)cc1` gave a remaining binding of 0.5% (cell-free assay; competition with immobilised ligand; 1 µM).
The remaining binding of `Nc1cnc(N2CCc3cc(S(=O)(=O)Nc4c(F)cc(Cl)cc4F)cc(N4CCCC4=O)c32)nc1` is reported as 88% (cell-free assay; competition with immobilised ligand; 1 µM).
With `O=C(NCCCN1CCOCC1)c1ccc(Nc2nccc(-c3cc4ccccc4s3)n2)cc1` the remaining binding was 94% (binding; competition with immobilised ligand; 1 µM).
`COc1ccnn2ncc(-c3ccnc(N(C)C)n3)c12` gave a remaining binding of 100% (binding; 1 µM).
For `COc1ncc2cc3ccccc3nc2c1C#N`, the remaining binding was 94% (cell-free assay; competition with immobilised ligand; 5 µM).
The remaining binding of `O=C(c1ccc(Nc2ncc(Cl)c(-c3cc4ccccc4s3)n2)cc1)N1CCC(N2CCCC2)CC1` is reported as 83% (binding; competition with immobilised ligand; 1 µM).
`F[C@@H]1CCN(c2nccc(-c3cnn4ncccc34)n2)C1` has a remaining binding of 87% (binding; 1 µM).
The remaining binding of `CCC(=O)N[C@@H]1CC[C@H](C(=O)N(C)c2ccc(-c3nc4ccccc4o3)cc2)C1` is reported as 92% (cell-free assay; competition with immobilised ligand; 1 µM).
The remaining binding of `c1cnn2ncc(-c3ccnc(N4CCC45COC5)n3)c2c1` is reported as 88% (binding; 1 µM).
`COc1cnc(Nc2cccc(S(N)(=O)=O)c2)nc1N1CCN(c2ccccc2)CC1` gave a remaining binding of 92% (binding; competition with immobilised ligand; 1 µM).
The remaining binding of `C[C@@H]1CCN(c2nccc(-c3cnn4ncccc34)n2)C1` is reported as 93% (binding; 1 µM).
`c1cncc(-c2cccc(Nc3nccc(NC4CCCCC4)n3)c2)c1` gave a remaining binding of 48% (binding; competition with immobilised ligand; 10 µM).
The remaining binding of `CO[C@@H](C)c1c(Nc2ccc([C@@H](N(C)C(=O)C3CCS(=O)(=O)CC3)C(F)(F)F)cc2)cnc2cc(Cl)nn12` is reported as 97% (cell-free assay; competition with immobilised ligand; 1 µM).
For `Cc1cnn2ncc(-c3ccnc(N(C)C)n3)c2c1`, the remaining binding was 92% (binding; 1 µM).
